{"source": "ChEMBL document CHEMBL1140317", "about": "“Novel alpha-amino-3-hydroxy-5-methyl-4-isoxazole propionate (AMPA) receptor antagonists of 2,3-benzodiazepine type: chemical synthesis, in vitro characterization, and in vivo prevention of acute neurodegeneration” (J Med Chem, 2005)", "key": {"[1]": {"target": "Glutamate receptor ionotropic, AMPA (Rattus norvegicus, UniProt P19490+P19491+P19492+P19493)", "assay": "In vitro inhibition of AMPA receptor mediated currents in primary cultured rat fetal hippocampal neurons", "assay_type": "tissue-based, Hippocampus", "method_in_brief": "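Whole-cell patch clamp at −60 mV on hippocampal neurons from E19 Wistar rat fetuses, cultured 6–14 days (cytosine-arabinoside from day 6). Inward currents were evoked by bath-perfused kainate in pH 7.4 HEPES medium with CsCl pipet solution. Antagonist was bath-applied after 90 s preincubation in 0.3% DMSO final. Currents were normalized to the no-antagonist value, 5–6 cells per point, and the logistic fit gave IC50.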"}, "Rattus norvegicus [2]": {"system": "Rattus norvegicus", "assay": "Effect on total cerebral infarct volume measured 24 hour after permanent MCA occlusion in rat upon four i.p. doses of 10 mg/kg (n=15)", "assay_type": "functional", "settings": "route intraperitoneal", "method_in_brief": "(§1)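 Male Fischer-344 rats with permanent MCA occlusion received four ip injections in 10% cremophor EL at 1, 2, 3 and 4 h after occlusion. Total infarct volume (cortex and striatum) was measured 24 h after occlusion by TTC staining with Cavalieri volume calculation. Results are mean ± SD versus vehicle group, ANOVA followed by Dunnett test.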"}, "Rattus norvegicus [3]": {"system": "Rattus norvegicus", "assay": "Plasma clearance was measured after iv injection in rats"}, "Rattus norvegicus [4]": {"system": "Rattus norvegicus", "assay": "Half life was measured after iv injection in rats", "settings": "in vivo"}, "Rattus norvegicus [5]": {"system": "Rattus norvegicus", "assay": "Effect on total cerebral infarct volume measured 24 hour after permanent MCA occlusion in rat upon four i.p. doses of 3 mg/kg (n=12)", "assay_type": "functional", "settings": "route intraperitoneal", "method_in_brief": "as §1"}, "[6]": {"assay": "Volume of distribution was measured", "assay_type": "ADME, organism-based", "settings": "in vivo; read-out: Volume of distribution", "method_in_brief": "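Rats were given 2.5 mg/kg iv. Plasma was sampled at nine time points from 5 min to 7 h, precipitated with acetonitrile (1:5) and quantified by LC/MS/MS against matrix calibration curves with an internal standard, C18 column, water/acetonitrile with 0.1% acetic acid gradient. Volume of distribution was calculated from the concentration–time data.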"}, "Rattus norvegicus [7]": {"system": "Rattus norvegicus", "assay": "Effect on total cerebral infarct volume measured 24 hour after permanent MCA occlusion in rat upon four i.p. doses of 30 mg/kg (n=10)", "assay_type": "functional", "settings": "route intraperitoneal", "method_in_brief": "as §1"}, "Mus musculus [8]": {"system": "Mus musculus", "assay": "Effect on brain lesion measured 24 hour after permanent MCA occlusion in mice upon four i.p. doses of 10 mg/kg (n=10)", "assay_type": "functional", "settings": "route intraperitoneal", "method_in_brief": "(§2)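 Male NMRI mice (23–30 g) under Avertin anesthesia (240 mg/kg ip), rectal temperature held at 37 ± 0.5 °C during surgery, underwent permanent MCA occlusion. Four ip injections in 10% cremophor EL were given 1 h before and 0, 1 and 2 h after occlusion. At 24 h, infarct volume was measured by TTC staining (Cavalieri principle). Results are mean ± SD versus vehicle, ANOVA with Dunnett test.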"}, "Mus musculus [9]": {"system": "Mus musculus", "assay": "Effect on brain lesion measured 24 hr after permanent MCA occlusion in mice upon four i.p. doses of 30 mg/kg (n=8)", "assay_type": "functional", "settings": "route intraperitoneal", "method_in_brief": "as §2"}, "Mus musculus [10]": {"system": "Mus musculus", "assay": "Effect on brain lesion measured 24 hour after permanent MCA occlusion in mice upon four i.p. doses of 10 mg/kg (n=9)", "assay_type": "functional", "settings": "route intraperitoneal", "method_in_brief": "as §2"}, "Rattus norvegicus [11]": {"system": "Rattus norvegicus", "assay": "Effect on total cerebral infarct volume measured 24 hour after permanent MCA occlusion in rat at a dose of 3 mg/kg (n=6)", "assay_type": "functional", "method_in_brief": "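Male Fischer-344 rats underwent permanent MCA occlusion and received a single ip dose in physiological saline (0.9% NaCl) immediately after occlusion. Rectal temperature was held at 37 ± 0.5 °C during surgery. At 24 h, under Nembutal, brains were TTC-stained and infarct areas measured, with volume by Cavalieri principle. Mean ± SD; ANOVA with Dunnett's test versus vehicle.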"}, "Mus musculus [12]": {"system": "Mus musculus", "assay": "Effect on brain lesion measured 24 hour after permanent MCA occlusion in mice upon three i.p. doses of 30 mg/kg (n=12)", "assay_type": "functional", "settings": "route intraperitoneal", "method_in_brief": "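Reference paradigm in male NMRI mice with permanent MCA occlusion, anesthetized with Avertin (240 mg/kg ip). Three ip injections of 30 mg/kg in physiological saline at 60, 70 and 85 min after occlusion (table footnote says 80 min). Infarct volume was measured at 24 h by TTC staining and Cavalieri calculation. Results are mean ± SD versus saline vehicle, ANOVA/Dunnett.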"}}, "data": [{"smiles": "c1ccc(C2=Nn3ccnc3Cc3cc4c(cc32)OCO4)cc1", "values": [{"measurement": "IC50", "setting": "[1]", "value": 6.5, "unit": "µM"}]}, {"smiles": "Cc1nc2n(c1C)N=C(c1ccc(F)cc1)c1cc3c(cc1C2)OCO3", "values": [{"measurement": "IC50", "setting": "[1]", "value": 10, "unit": "µM"}]}, {"smiles": "Cc1nc2n(c1C)N=C(c1ccccc1)c1cc3c(cc1C2)OCO3", "values": [{"measurement": "Total infarct volume", "setting": "Rattus norvegicus [2]", "value": 142, "unit": "mm³"}, {"measurement": "clearance", "setting": "Rattus norvegicus [3]", "value": 54, "unit": "mL/min/kg"}, {"measurement": "half-life", "setting": "Rattus norvegicus [4]", "value": 1.2, "unit": "h"}, {"measurement": "Total infarct volume", "setting": "Rattus norvegicus [5]", "value": 138, "unit": "mm³"}, {"measurement": "Vd", "setting": "[6]", "value": 2.7, "unit": "L/kg"}, {"measurement": "Total infarct volume", "setting": "Rattus norvegicus [7]", "value": 132, "unit": "mm³"}, {"measurement": "Brain lesion", "setting": "Mus musculus [8]", "value": 17.1, "unit": "mm³"}, {"measurement": "IC50", "setting": "[1]", "value": 3.4, "unit": "µM"}]}, {"smiles": "Cc1c(CO)nc2n1N=C(c1ccccc1)c1cc3c(cc1C2)OCO3", "values": [{"measurement": "Brain lesion", "setting": "Mus musculus [9]", "value": 23, "unit": "mm³"}, {"measurement": "Brain lesion", "setting": "Mus musculus [10]", "value": 20.6, "unit": "mm³"}, {"measurement": "IC50", "setting": "[1]", "value": 4.6, "unit": "µM"}]}, {"smiles": "Clc1nc2n(c1Cl)N=C(c1ccccc1)c1cc3c(cc1C2)OCO3", "values": [{"measurement": "IC50", "setting": "[1]", "value": "> 10", "unit": "µM"}]}, {"smiles": "Cc1nc2n(c1C)N=C(c1ccc(Cl)cc1)c1cc3c(cc1C2)OCO3", "values": [{"measurement": "IC50", "setting": "[1]", "value": 10, "unit": "µM"}]}, {"smiles": "Brc1nc2n(c1Br)N=C(c1ccccc1)c1cc3c(cc1C2)OCO3", "values": [{"measurement": "IC50", "setting": "[1]", "value": "> 10", "unit": "µM"}]}, {"smiles": "C[C@]12N[C@H](Cc3ccccc31)c1ccccc12", "note": "[DIZOCILPINE]", "values": [{"measurement": "Total infarct volume", "setting": "Rattus norvegicus [11]", "value": 118, "unit": "mm"}]}, {"smiles": "CC1=NN=C(c2ccc(N)cc2)c2cc3c(cc2C1)OCO3", "note": "[GYKI-52466]", "values": [{"measurement": "IC50", "setting": "[1]", "value": 9, "unit": "µM"}]}, {"smiles": "NS(=O)(=O)c1cccc2c1c([N+](=O)[O-])cc1nc(O)c(O)nc12", "note": "[NBQX]", "values": [{"measurement": "Brain lesion", "setting": "Mus musculus [12]", "value": 18.4, "unit": "mm³"}]}]}
